The values that follow come from article PMC3742633 (Molecular cancer therapeutics, 2013).

Data set [1] relates to Jurkat and H522 cells. The data set can be described thus: Intracellular ATP bioluminescence assay. The data set is classed as cell-based, human. As to conditions: three hours exposure, Jurkat and H522. The essentials: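 After plating at 1×10^5 cells/well (24 h, 37°C, 5% CO2) and 3 h test compound exposure, adherent cells were washed with cold PBS, lysed in passive lysis buffer and scraped. One freeze (−80°C)/thaw (37°C) cycle, cleared at 4°C. ATP read by firefly luciferase/D-luciferin luminescence at 560 nm against an ATP standard curve, as nmol/mg BCA protein.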

In data set [2] the target is recombinant human PFKFB3 protein (Homo sapiens, UniProt Q16875). Put plainly: Recombinant PFKFB3 kinase assay. In kind it is biochemical.
Chain of recombinant human PFKFB3 protein (Q16875 whole entry): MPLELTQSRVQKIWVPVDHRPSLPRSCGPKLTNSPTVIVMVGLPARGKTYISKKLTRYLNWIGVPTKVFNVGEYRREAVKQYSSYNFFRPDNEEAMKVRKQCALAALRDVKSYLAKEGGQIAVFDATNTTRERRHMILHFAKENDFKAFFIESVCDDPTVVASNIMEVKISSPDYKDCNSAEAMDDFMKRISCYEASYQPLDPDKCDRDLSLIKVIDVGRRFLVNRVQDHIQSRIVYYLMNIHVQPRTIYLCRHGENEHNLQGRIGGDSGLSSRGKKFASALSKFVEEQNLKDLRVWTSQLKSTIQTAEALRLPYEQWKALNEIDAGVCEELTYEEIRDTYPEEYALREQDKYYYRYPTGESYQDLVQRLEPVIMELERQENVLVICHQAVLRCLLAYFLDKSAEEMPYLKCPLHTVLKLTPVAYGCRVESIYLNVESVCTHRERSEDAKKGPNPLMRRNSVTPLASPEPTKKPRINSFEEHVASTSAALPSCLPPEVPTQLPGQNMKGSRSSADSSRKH
Another data set deals with Jurkat or H522 cells. Put plainly: 2-[1-14C]-deoxy-D-glucose uptake. In kind it is cell-based, human. As to conditions: three hours exposure, Jurkat and H522. The essentials:
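Jurkat or H522 cells in RPMI 1640 + 10% FCS + 50 μg/ml gentamycin at 100,000/ml, treated immediately with DMSO vehicle or test compound for 3 h. Washed in glucose-free RPMI, 30 min with inhibitor, then 1 h with 14C-2-deoxyglucose (0.1 μCi/μl stock). Ice-cold washes, 0.5% SDS lysis, scintillation counting; counts normalized to BCA protein.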

Data set [3] is described as follows: Pharmacokinetic profile after IV administration. The data set is classed as in vivo, female C57Bl/6 mice. The settings on record: plasma. The essentials: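 Test compound was given IV to female C57Bl/6 mice, with 8 time points and 3 animals per time point. Plasma was extracted with acetonitrile and analysed by LC-MS/MS on a polar reverse-phase column with a 0.5% formic acid acetonitrile/water mobile phase. Tmax, Cmax, volume of distribution, half-life, clearance, AUCs and MRT were calculated from the concentration–time data.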

In data set [4] the test system is Jurkat T cell leukemia cells. The data set can be described thus: Cell viability, trypan blue exclusion. The data set is classed as cell-based. As to conditions: Homo sapiens, 48 h, read-out: IC50 cytotoxic effects (viability).
Data set [5] has as its system Jurkat T cell leukemia cells. The data set can be described thus: Annexin V / propidium iodide flow cytometry. The data set is classed as cell-based, human. The settings on record: 20 μM, five hours. For orientation: A flow cytometer gives signals particle by particle.
For data set [6], the system named is Jurkat and H522 cells. Put plainly: F26BP measurement in cells. The data set is classed as cell-based, human. As to conditions: three hours exposure. An outline of the steps:
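Cells plated at 1×10^5/well, 24 h in RPMI or DMEM (5% CO2, 37°C), then exposed to test compound for 3 h. Cells triturated, washed twice in PBS, dissolved in […] NaOH. F26BP measured by coupled enzyme reaction and normalized to BCA protein. Triplicate or quadruplicate; unpaired two-tailed t-test.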

Data set [7] relates to Jurkat T cell leukemia cells. As to conditions: previous studies; cited from earlier work.
Data set [8] has as its system H522 human lung adenocarcinoma cells. The data set can be described thus: Cell viability, trypan blue exclusion. The data set is classed as cell-based. The settings on record: NCI-H522, 48 h, read-out: IC50 cytotoxic effects (viability).
[9] abbreviates: female, C57Bl/6, mouse, iv, 5 mg/kg.

Molecules are shown by their SMILES. Some results are limits rather than exact numbers.

On to `O=C(C=Cc1cccnc1)c1ccncc1` [3PO, 3-(3-pyridinyl)-1-(4-pyridinyl)-2-propen-1-one, reference compound], for which the “effect on intracellular ATP” value in the data set with Jurkat and H522 cells [1] is “reduced”. In addition, the IC50 in data set [2] stood at 22.9 µM. In the data set on Jurkat or H522 cells, the “effect on glucose uptake (14C-2DG)” value was “reduced”. This molecule displayed an AUC0-inf in data set [3] (IV, C57Bl/6 mice) of 36 ng/h/mL. In data set [3] (setting [9]), this molecule showed a Cmax of 113 ng/mL, a clearance of 2310 mL/min/kg and a half-life of 18 min. Further, in data set [4], the IC50 is 7.2 µM. The “cells undergoing early apoptosis (Annexin V+/PI−)” value in [5] was “increased”. In the data set on Jurkat and H522 cells [6], the “effect on F26BP” value is listed as “reduced”. For the same molecule, the “concentrations that caused cell death” value in data set [7] is > 10 µM. Further, the IC50 in data set [8] was 5.57 µM.

Usually IC50 stands for the concentration needed to halve the response being measured. For orientation: Cmax means the peak of the concentration-time curve. The term clearance denotes a measure of how efficiently the substance is removed, as volume per time. A high value points to efficient removal. A word on the half-life: it is the time needed for the level to fall by half in the phase considered. The low end stands for fast loss, the high end for slow loss.
